Laboratory results from PMC4077163 (Bioorganic & medicinal chemistry letters, 2014).
Square brackets hold non-standard residues; d marks the D form. Peptide text beside a SMILES is read from it. * marks the point of attachment. pY = N[C@@H](Cc1ccc(OP(=O)(O)O)cc1)C(=O)O; Hydrocinnamoyl = O=C(CCc1ccccc1)*; Ac6c = NC1(C(=O)O)CCCCC1; Cbz = O=C(OCc1ccccc1)*

What was measured:
Grb2 SH2 domain [1] = target: T1, Grb2 SH2 domain (Homo sapiens, UniProt P62993); assay: Isothermal titration calorimetry; format: binding; conditions: for ΔG° / ΔH° / −TΔS°: ITC, 25 °C, HEPES (50 mM), NaCl (150 mM), pH 7.45 ± 0.05; for potency relative to indolyl compound 10: from ITC data of Table 1
T1 sequence (P62993 60-152 limits assumed): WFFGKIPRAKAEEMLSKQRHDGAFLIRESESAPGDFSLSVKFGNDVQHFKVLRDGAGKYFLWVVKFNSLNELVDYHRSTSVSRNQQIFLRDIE
Summary of the method: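 Tripeptide phosphotyrosine-analogue ligands were titrated against the Grb2 SH2 domain by ITC at 25 °C in 50 mM HEPES, 150 mM NaCl, pH 7.45 ± 0.05. Ka, ΔG°, ΔH° and ΔS° were taken from the titrations. Each ligand had three or more runs. The n value of each run was normalized by adjusting ligand concentration, then the runs were averaged.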

Grb2 SH2 domain [2] = target: T1, Grb2 SH2 domain; assay: Literature affinity; format: binding; conditions: ratio of literature IC50 values, more potent than 3

Row | SMILES | Kd (Grb2 SH2 domain [1]) [nM] | ΔG° (Grb2 SH2 domain [1]) [kcal/mol] | ΔH° (Grb2 SH2 domain [1]) [kcal/mol] | −TΔS° (Grb2 SH2 domain [1]) | potency relative to 3 (Grb2 SH2 domain [2]) | potency relative to indolyl compound 10 (Grb2 SH2 domain [1])
1 | NC(=O)C[C@H](NC(=O)C1(NC(=O)[C@H](Cc2ccc(OP(=O)(O)O)cc2)NC(=O)OCc2cccc(N)c2)CCCCC1)C(N)=O [Compound 9] | 114 | -9.5 ± 0.1 | -9.1 ± 0.5 | -0.4 ± 0.3 kcal/mol | about 65 fold | 
2 | CC(=O)N[C@@H](Cc1ccc(OP(=O)(O)O)cc1)C(=O)NC1(C(=O)N[C@@H](CC(N)=O)C(N)=O)CCCCC1 [Compound 7] (HELM PEPTIDE1{[ac].[O=C([C@H](Cc1ccc(OP(=O)(O)O)cc1)N[*:1])[*:2]].[O=C(C1(N[*:1])CCCCC1)[*:2]].N.[am]}$$$$V2.0) | 143 | -9.3 ± 0.1 | -8.5 ± 0.4 | -0.8 ± 0.4 kcal/mol |  | 
3 | NC(=O)C[C@H](NC(=O)C1(NC(=O)[C@H](Cc2ccc(OP(=O)(O)O)cc2)NC(=O)CCc2ccccc2)CCCCC1)C(N)=O [Compound 11] (Hydrocinnamoyl-[pY]-[Ac6c]-Asn-NH2) | 42.7 | -10.1 ± 0.1 | -9.5 ± 0.5 | -0.6 ± 0.1 kcal/mol |  | about two-fold more potent
4 | Cn1cc(CCC(=O)N[C@@H](Cc2ccc(OP(=O)(O)O)cc2)C(=O)NC2(C(=O)N[C@@H](CC(N)=O)C(N)=O)CCCCC2)c2ccccc21 [Compound 10] | 87.7 | -9.6 ± 0.1 | -10.0 ± 0.3 | +0.4 ± 0.1 kcal mol^−1 |  | 
5 | NC(=O)C[C@H](NC(=O)C1(NC(=O)[C@H](Cc2ccc(OP(=O)(O)O)cc2)NC(=O)CCC2CCCCC2)CCCCC1)C(N)=O [Compound 12] | 34.7 | -10.2 ± 0.1 | -10.0 ± 0.5 | -0.2 ± 0.1 kcal/mol |  | about two-fold more potent
6 | NC(=O)C[C@H](NC(=O)C1(NC(=O)[C@H](Cc2ccc(OP(=O)(O)O)cc2)NC(=O)OCc2ccccc2)CCCCC1)C(N)=O [Compound 8] (Cbz-[pY]-[Ac6c]-Asn-NH2) | 154 | -9.3 ± 0.1 | -9.3 ± 0.3 | 0.0 ± 0.1 kcal/mol |  | 
